Measurements taken from ChEMBL document CHEMBL1221168, “Activity-based probes that target diverse cysteine protease families” (Nat Chem Biol, 2005).
The source made the active and inactive calls. The rule behind the calls is not given here. Square brackets hold non-standard residues; d marks the D form. Peptide text beside a SMILES is read from it. * marks the point of attachment. ξ: configuration not given here. AspCH2OBz(2,6-Me2) = Cc1cccc(C)c1C(=O)OCC(=O)[C@H](CC(=O)O)N*; Biotin = O=C1N[C@H]2[C@H](CS[C@H]2CCCCC(=O)*)N1; Tyr(3-I) = N[C@@H](Cc1ccc(O)c(I)c1)C(=O)O; X1 = O=C1N[C@@H]2CSC(CCCCC(=O)*)[C@@H]2N1; ξD = NC(CC(=O)O)C(=O)O; Ahx = NCCCCCC(=O)O; CH2F = FC*

Key:
Caspase-6 (Homo sapiens) = target: T1, Caspase-6 (Homo sapiens) (UniProt P55212); assay: Binding affinity to human recombinant caspase 6 assessed as protein labeling by SDS-PAGE based affinity blotting; conditions: tested as the 125I-labelled form
T1 sequence (whole entry): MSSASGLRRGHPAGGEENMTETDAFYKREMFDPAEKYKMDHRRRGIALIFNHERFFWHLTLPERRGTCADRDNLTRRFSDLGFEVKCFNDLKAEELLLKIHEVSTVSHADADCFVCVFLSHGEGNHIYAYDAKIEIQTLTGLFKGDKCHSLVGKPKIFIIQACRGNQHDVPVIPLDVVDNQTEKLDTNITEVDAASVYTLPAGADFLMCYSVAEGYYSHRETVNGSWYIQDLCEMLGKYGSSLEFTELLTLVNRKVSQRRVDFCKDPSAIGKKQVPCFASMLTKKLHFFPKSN

Caspase-7 (Homo sapiens) [1] = target: T2, Caspase-7 (Homo sapiens) (UniProt P55210); assay: Binding affinity to human recombinant caspase 7 assessed as protein labeling by SDS-PAGE based affinity blotting; conditions: tested as the 125I-labelled form
T2 sequence (whole entry): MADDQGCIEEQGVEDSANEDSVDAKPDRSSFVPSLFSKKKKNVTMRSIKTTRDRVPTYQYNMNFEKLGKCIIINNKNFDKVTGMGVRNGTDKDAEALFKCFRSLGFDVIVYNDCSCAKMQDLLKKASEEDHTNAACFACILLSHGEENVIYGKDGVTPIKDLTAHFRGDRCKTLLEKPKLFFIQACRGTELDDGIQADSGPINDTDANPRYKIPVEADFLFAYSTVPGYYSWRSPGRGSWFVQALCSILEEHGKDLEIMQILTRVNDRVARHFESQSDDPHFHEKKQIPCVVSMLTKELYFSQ

Caspase-9 (Homo sapiens) [2] = target: T3, Caspase-9 (Homo sapiens) (UniProt P55211); assay: Binding affinity to human recombinant caspase 9 assessed as protein labeling by SDS-PAGE based affinity blotting; conditions: tested as the 125I-labelled form
T3 sequence (whole entry): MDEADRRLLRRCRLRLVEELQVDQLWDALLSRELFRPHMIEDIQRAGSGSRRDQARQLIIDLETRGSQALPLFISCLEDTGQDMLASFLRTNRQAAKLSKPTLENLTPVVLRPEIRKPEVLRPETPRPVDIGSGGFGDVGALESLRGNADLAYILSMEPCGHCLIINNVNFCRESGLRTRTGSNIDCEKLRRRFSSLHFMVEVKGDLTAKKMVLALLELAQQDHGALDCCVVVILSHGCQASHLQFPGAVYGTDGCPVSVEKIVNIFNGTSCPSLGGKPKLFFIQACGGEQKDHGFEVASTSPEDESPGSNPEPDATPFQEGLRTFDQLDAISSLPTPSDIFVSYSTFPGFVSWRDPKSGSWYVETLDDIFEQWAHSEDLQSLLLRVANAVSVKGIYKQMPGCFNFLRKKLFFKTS

Caspase-8 (Homo sapiens) = Caspase-8 (Homo sapiens) (UniProt Q14790); assay: Binding affinity to human recombinant caspase 8 assessed as protein labeling by SDS-PAGE based affinity blotting; conditions: tested as the 125I-labelled form
Chain of Caspase-8 (Homo sapiens) (Q14790 217-374 limits assumed): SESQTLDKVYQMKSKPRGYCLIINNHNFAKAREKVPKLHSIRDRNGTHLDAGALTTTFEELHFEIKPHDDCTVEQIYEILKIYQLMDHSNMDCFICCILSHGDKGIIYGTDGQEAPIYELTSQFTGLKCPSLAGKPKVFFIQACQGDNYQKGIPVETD
Chain of Caspase-8 (Homo sapiens) (Q14790 385-479 limits assumed): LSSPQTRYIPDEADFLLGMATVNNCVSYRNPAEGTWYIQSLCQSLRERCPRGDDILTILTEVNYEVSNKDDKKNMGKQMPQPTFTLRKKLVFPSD

Caspase-9 (Homo sapiens) [3] = target: T3, Caspase-9 (Homo sapiens); assay: Binding affinity to caspase 9 in human Sh-SY-5Y cells extracts assessed as protein labeling by SDS-PAGE based affinity blotting; type: cell-free
Caspase-3 (Homo sapiens) [4] = target: T4, Caspase-3 (Homo sapiens) (UniProt P42574); assay: Binding affinity to human recombinant caspase 3 assessed as protein labeling by SDS-PAGE based affinity blotting; conditions: tested as the 125I-labelled form
T4 sequence (whole entry): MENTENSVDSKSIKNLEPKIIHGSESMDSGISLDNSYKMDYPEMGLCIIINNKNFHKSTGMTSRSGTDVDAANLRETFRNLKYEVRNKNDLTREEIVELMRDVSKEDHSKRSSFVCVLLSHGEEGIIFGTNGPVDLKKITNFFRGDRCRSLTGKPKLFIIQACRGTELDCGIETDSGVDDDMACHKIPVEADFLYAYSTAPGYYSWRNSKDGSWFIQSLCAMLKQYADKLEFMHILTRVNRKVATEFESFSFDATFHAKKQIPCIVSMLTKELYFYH

Caspase-7 (Homo sapiens) [5] = target: T2, Caspase-7 (Homo sapiens); assay: Binding affinity to caspase 7 in human Sh-SY-5Y cells extracts assessed as protein labeling by SDS-PAGE based affinity blotting; type: cell-free
Caspase-3 (Homo sapiens) [6] = target: T4, Caspase-3 (Homo sapiens); assay: Binding affinity to caspase 3 in human Sh-SY-5Y cells extracts assessed as protein labeling by SDS-PAGE based affinity blotting; type: cell-free
Legumain (Homo sapiens) [7] = target: T5, Legumain (Homo sapiens) (UniProt Q99538); assay: Binding affinity to legumain in human Raji cells assessed as protein labeling at 10 uM after 30 mins by SDS-PAGE based affinity blotting; type: cell-based; conditions: tested as the 125I-labelled form
T5 sequence (whole entry): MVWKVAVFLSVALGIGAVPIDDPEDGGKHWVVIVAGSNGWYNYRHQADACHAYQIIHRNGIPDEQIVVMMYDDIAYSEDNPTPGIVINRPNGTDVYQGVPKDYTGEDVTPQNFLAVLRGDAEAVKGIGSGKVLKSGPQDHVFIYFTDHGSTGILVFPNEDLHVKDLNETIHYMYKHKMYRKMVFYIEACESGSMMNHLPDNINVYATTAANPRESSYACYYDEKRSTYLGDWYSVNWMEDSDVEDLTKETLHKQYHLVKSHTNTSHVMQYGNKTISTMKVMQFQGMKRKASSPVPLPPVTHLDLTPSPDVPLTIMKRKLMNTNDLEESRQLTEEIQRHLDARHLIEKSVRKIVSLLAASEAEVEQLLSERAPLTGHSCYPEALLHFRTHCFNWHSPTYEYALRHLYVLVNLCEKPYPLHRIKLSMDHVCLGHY
Summary of the method: (§1)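 B cell lines (2.2.93, 8.1.6, Raji) and Jurkat T cell pellets were lysed in 50 mM citrate phosphate, 1% CHAPS, 0.5% Triton, 5 mM DTT for 10 min on ice, then spun at 14,000g for 15 min at 4 °C. Lysates were set to 1 mg/ml in citrate phosphate pH 5.8, 0.1% CHAPS, 5 mM DTT and labeled for 30 min at 37 °C. Read-out was SDS-PAGE and biotin affinity blot.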

Legumain (Homo sapiens) [8] = target: T5, Legumain (Homo sapiens); assay: Binding affinity to legumain in human 8.1.6 cells assessed as protein labeling at 10 uM after 30 mins immunoprecipitation; type: cell-based; conditions: tested as the 125I-labelled form
Summary of the method: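 8.1.6 B cell lysate at 1 mg/ml in citrate phosphate pH 5.8, 0.1% CHAPS, 5 mM DTT was labeled with probe for 30 min at 37 °C. Legumain was then immunoprecipitated with polyclonal anti-legumain antisera. Input, pellet and supernatant were probed for biotinylated proteins.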

Legumain (Homo sapiens) [9] = target: T5, Legumain (Homo sapiens); assay: Binding affinity to legumain in human 2.2.93 cells assessed as protein labeling at 10 uM after 30 mins by SDS-PAGE based affinity blotting; type: cell-based; conditions: tested as the 125I-labelled form; summary of the method: as §1
Legumain (Mus musculus) = target: T6, Legumain (Mus musculus) (UniProt O89017); assay: Binding affinity to legumain in mouse spleen lysates assessed as protein labeling at 10 uM after 30 mins by SDS-PAGE based affinity blotting; type: tissue-based; conditions: tested as the 125I-labelled form
T6 sequence (whole entry): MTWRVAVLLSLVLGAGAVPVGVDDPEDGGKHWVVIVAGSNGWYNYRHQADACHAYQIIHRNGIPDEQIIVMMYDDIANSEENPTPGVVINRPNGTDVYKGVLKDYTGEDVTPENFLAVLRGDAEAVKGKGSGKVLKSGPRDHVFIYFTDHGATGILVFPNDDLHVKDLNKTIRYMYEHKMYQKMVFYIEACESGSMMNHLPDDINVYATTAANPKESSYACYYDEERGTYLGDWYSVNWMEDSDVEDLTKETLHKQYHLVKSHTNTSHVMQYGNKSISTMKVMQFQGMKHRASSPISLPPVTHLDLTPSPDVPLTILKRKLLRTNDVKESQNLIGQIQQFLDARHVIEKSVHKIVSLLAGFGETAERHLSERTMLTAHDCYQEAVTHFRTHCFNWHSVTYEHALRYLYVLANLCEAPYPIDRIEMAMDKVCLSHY

Legumain (Homo sapiens) [10] = target: T5, Legumain (Homo sapiens); assay: Binding affinity to human purified legumain assessed as protein labeling; conditions: tested as the 125I-labelled form
Legumain (Homo sapiens) [11] = target: T5, Legumain (Homo sapiens); assay: Binding affinity to legumain in human Jurkat T cells assessed as protein labeling at 10 uM after 30 mins by SDS-PAGE based affinity blotting; type: cell-based; conditions: tested as the 125I-labelled form; summary of the method: as §1
Legumain (Homo sapiens) [12] = target: T5, Legumain (Homo sapiens); assay: Binding affinity to legumain in human 8.1.6 cells assessed as protein labeling at 1 uM at acidic pH after 30 mins by SDS-PAGE based affinity blotting; conditions: tested as the 125I-labelled form
Legumain (Homo sapiens) [13] = target: T5, Legumain (Homo sapiens); assay: Binding affinity to legumain in human 8.1.6 cells assessed as protein labeling at 10 uM after 30 mins by SDS-PAGE based affinity blotting; type: cell-based; conditions: tested as the 125I-labelled form; summary of the method: as §1

Activity (Caspase-6 (Homo sapiens))	Activity (Caspase-7 (Homo sapiens) [1])	Activity (Caspase-9 (Homo sapiens) [2])	Activity (Caspase-8 (Homo sapiens))	Activity (Caspase-9 (Homo sapiens) [3])	Activity (Caspase-3 (Homo sapiens) [4])	Activity (Caspase-7 (Homo sapiens) [5])	Activity (Caspase-3 (Homo sapiens) [6])	Activity (Legumain (Homo sapiens) [7])	Activity (Legumain (Homo sapiens) [8])	Activity (Legumain (Homo sapiens) [9])	Activity (Legumain (Mus musculus))	Activity (Legumain (Homo sapiens) [10])	Activity (Legumain (Homo sapiens) [11])	Activity (Legumain (Homo sapiens) [12])	Activity (Legumain (Homo sapiens) [13])	Structure (SMILES)
inactive	Active	Active	Active	Active	Active	–	–	–	–	–	–	–	–	–	–	CC(=O)N[C@@H](CCCCNC(=O)CCCCC1SC[C@H]2NC(=O)N[C@@H]12)C(=O)N[C@@H](Cc1ccc(O)c(I)c1)C(=O)NCCCCCC(=O)N[C@@H](CCC(=O)O)C(=O)N[C@H](C(=O)N[C@@H](CC(=O)O)C(=O)COC(=O)c1c(C)cccc1C)C(C)C (stereo not given in full) (Ac-K(X1)[Tyr(3-I)][Ahx]EV-{AspCH2OBz(2,6-Me2)})
–	–	–	–	–	–	Active	Active	–	–	–	–	–	–	–	–	COC(=O)CC(NC(=O)[C@H](C)NC(=O)[C@@H](NC(=O)CCCCCNC(=O)CCCC[C@@H]1SC[C@@H]2NC(=O)N[C@@H]21)C(C)C)C(=O)CF (stereo partly drawn) ({Biotin-Ahx}-Val-Ala-[ξD](OMe)-CH2F)
Active	Active	–	Active	–	Active	–	–	Active	Active	Active	Active	Active	Active	Active	Active	CC(=O)N[C@@H](CCCCNC(=O)CCCCC1SC[C@H]2NC(=O)N[C@@H]12)C(=O)N[C@@H](Cc1ccc(O)c(I)c1)C(=O)NCCCCCC(=O)N[C@@H](CC(=O)O)C(=O)COC(=O)c1c(C)cccc1C (stereo not given in full)
